NR1D1 modulator: Rev-erb alpha (human) modulation | Rev-erbα–FITC-DNA binding, fluorescence polarization, 90 min | hit rate 0.79% among 370,000 | P20393 | AID 1259318 | activity, % at 10 µM;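 active = activity above about 14%, limit read from the data; passing the limit was not always enough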;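 note: 0% = DMSO wells with 35 nM protein and 100% = DMSO wells with 750 nM protein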
MC4R ag barr: agonists of human melanocortin 4 receptor (MC4R) beta-arrestin. U2OS MC4R beta-arrestin complementation, luminescence; percent of melanotan II response, DMSO zero. activation, % at 8.9 µM. hit rate 0.98% among 360,000. AID 540308;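 active = activation above a per-plate cutoff, the mean activation of sample wells on that plate plus 3 SD, cut at about 8% in these data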
MC4R antagonist: blocks human MC4R cAMP signaling. P32245. MC4R-expressing cells, MTII-stimulated cAMP, LANCE TR-FRET. inhibition, % at 6.5 µM. hit rate 0.48% among 360,000. AID 540295;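 active = inhibition above its plate's cutoff, the mean of tested wells on that plate plus 3 SD, cut at about 29% in these data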;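 note: 0% = Melanotan II alone and 100% = Melanotan II plus saturating MCL0020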
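System – human MC4R-expressing U2OS cells · Also added – Melanotan II · Dosing – one concentration, 6.5 µM nominal · Timing – 30-min compound, 1-h challenge, 1-h detection, room temperature · Measured by – Eu-cAMP/anti-cAMP TR-FRET, emission 671 nm · Replicates – singlicate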
PG9 Ab binder: PG9 antibody binding by small molecule; TR-FRET gp120-PG9 antibody binding; inhibition, % at 6.7 µM; hit rate 0.43% among 360,000; AID 624416; in the data active = inhibition above about 8.5%
NTR1 ag: activates human neurotensin receptor 1 | NTR1-U2OS beta-arrestin-GFP spot imaging, agonist mode | activation, % at 20 µM | P30989 | AID 493036 | hit rate 0.17% among 330,000;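 active = activation at or above 40% of the spot to cytoplasm intensity ratio, with at least 20 cells analyzed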;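 note: 0% = DMSO without peptide and 100% = 100 nM NTR1 peptide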
Target sequence (P30989 whole entry, looked up): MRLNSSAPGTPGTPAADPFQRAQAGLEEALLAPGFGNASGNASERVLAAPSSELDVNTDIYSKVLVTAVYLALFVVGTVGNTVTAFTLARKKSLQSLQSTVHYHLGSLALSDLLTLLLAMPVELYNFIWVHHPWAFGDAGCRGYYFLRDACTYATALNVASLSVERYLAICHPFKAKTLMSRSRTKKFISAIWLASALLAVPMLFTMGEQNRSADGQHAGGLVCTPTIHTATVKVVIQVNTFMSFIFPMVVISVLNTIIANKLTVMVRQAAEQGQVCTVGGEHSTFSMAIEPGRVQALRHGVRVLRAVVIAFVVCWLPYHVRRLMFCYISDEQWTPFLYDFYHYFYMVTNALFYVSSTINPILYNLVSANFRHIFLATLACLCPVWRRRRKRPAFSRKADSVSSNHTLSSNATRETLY
cAMP nonselect: counter-screen for MC4R antagonists: nonselective cAMP signaling inhibitors; inhibition, % at 6.5 µM; shares compounds with MC4R antagonist; AID 602193; parental U2OS, forskolin cAMP, LANCE TR-FRET; hit rate 26% among 1,600;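 active = mean inhibition over triplicates above the low-control well mean plus 3 SD, set per campaign, cut at about 13% in these data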;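 note: signal is single emission at 671 nm which falls as cellular cAMP rises; 0% = forskolin-stimulated wells and 100% = buffer without forskolin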
MC4R cAMP antag: human MC4R cAMP antagonism confirmation; shares compounds with MC4R antagonist; MC4R-expressing cells, MTII-stimulated cAMP, TR-FRET; inhibition, % at 6.5 µM; hit rate 27% among 1,600; in the data active = inhibition above about 29%;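 note: 0% = agonist stimulated wells alone and 100% = agonist stimulated wells plus saturating reference antagonist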
The depositor's hits bear a star. Only some compounds are listed: those with a hit (about 2.5% of all), similar ones and a draw of the others.

Screening COc1cc(/C=C2\COC/C(=C\c3ccc(O)c(OC)c3)C2=O)ccc1O returned NR1D1 modulator -2, MC4R ag barr 8, MC4R antagonist 8, PG9 Ab binder -7 and NTR1 ag 18.
`CC(=O)c1ccc(NC(=O)c2cccc(S(=O)(=O)N3CCN(C)CC3)c2)cc1` gave NR1D1 modulator 0, MC4R ag barr 1, MC4R antagonist 3, PG9 Ab binder -2 and NTR1 ag 2.
`COc1ccc(Cn2c(O)c(C=Nc3ccccc3C(=O)O)c3ccccc3c2=O)cc1` gave NR1D1 modulator 0, MC4R ag barr 0, MC4R antagonist 32*, PG9 Ab binder 1, NTR1 ag 3, cAMP nonselect 9 and MC4R cAMP antag 10.
`O=C(CCSc1nnc2ccccn12)Nc1ccc(F)cc1` gave NR1D1 modulator -2, MC4R ag barr 0, MC4R antagonist 9, PG9 Ab binder 1 and NTR1 ag -1.
For CCN(C(=O)[C@@H](C1CC1)[C@@H](O)c1ccc(Cl)cc1)c1ccccc1 the results were NR1D1 modulator 0.
O=C(COC(=O)/C=C/c1ccco1)Nc1ncc(Cl)cc1Cl was read as NR1D1 modulator -3, MC4R ag barr -1, MC4R antagonist 31*, PG9 Ab binder -1, NTR1 ag 0, cAMP nonselect -4 and MC4R cAMP antag -18.
For COc1cc(OC)cc(OC(=O)C2CCN(C(=O)c3ccc(Cl)cc3)CC2)c1 the results were NR1D1 modulator -2, MC4R ag barr 2, MC4R antagonist 29*, PG9 Ab binder 0, NTR1 ag 0, cAMP nonselect 6 and MC4R cAMP antag 7.
Screening COC(=O)[C@]12C[C@H](CC(=O)N3CCCCC3)C(=O)N(CCc3ccc(OC)c(OC)c3)C1=C[C@H](COCc1ccccc1)O[C@@H]2C returned NR1D1 modulator 3.
For CC1CN(C(=O)/C=C/c2cccc([N+](=O)[O-])c2)CC(C)O1 (stereo unspecified) the results were NR1D1 modulator -2, MC4R ag barr -1, MC4R antagonist -7, PG9 Ab binder -1 and NTR1 ag -1.
For CCCCCN1CCCCC(NC(=O)c2cccc(C(F)(F)F)c2)C1=O (stereo unspecified) the results were NR1D1 modulator -2.
Screening C#CC(=O)N(c1cc(OC)ccc1OC)C(C(=O)NC1CCCC1)c1cccs1 (stereo unspecified) returned MC4R ag barr 16*, MC4R antagonist 33*, NTR1 ag 7, cAMP nonselect -34 and MC4R cAMP antag 22.
For COc1ccc(CNC(=O)CSc2nc(-c3ccccc3)cc(-c3cccs3)c2C#N)cc1 the results were NR1D1 modulator 9, MC4R ag barr -1, MC4R antagonist 2, PG9 Ab binder 3 and NTR1 ag 2.
For COc1ccc(C2NC(C(=O)O)Cc3c2[nH]c2ccccc32)cc1CN1CCN(c2ccc(F)cc2)CC1 (stereo unspecified) the results were NR1D1 modulator 3, MC4R ag barr 0, MC4R antagonist 30*, PG9 Ab binder -1, NTR1 ag 5, cAMP nonselect 0 and MC4R cAMP antag 3.
For COC(=O)c1cc(-c2cccc3c2sc2ccccc23)c(=O)n2c1CCC2 the results were NR1D1 modulator 4.
Screening CC(=O)OC(C)OC(=O)C(C)c1ccc(-c2ccccc2)c(F)c1 (stereo unspecified) returned NR1D1 modulator -3.
Screening CCOC(=O)Cc1cc(=O)n2[nH]cc(-c3ccc(Cl)cc3)c2n1 returned NR1D1 modulator -4, MC4R ag barr -1, MC4R antagonist 30*, PG9 Ab binder 0, NTR1 ag 1, cAMP nonselect 1 and MC4R cAMP antag 3.
For CC(C)(C)C(=O)COC(=O)c1ccc2c(c1)C(=O)N(Cc1ccco1)C2=O the results were NR1D1 modulator -5, MC4R ag barr -1, MC4R antagonist 37*, PG9 Ab binder 0, NTR1 ag 0, cAMP nonselect -3 and MC4R cAMP antag -3.
COc1ccc(N(C(=O)CCl)C(C(=O)NCCc2ccccc2)c2cccs2)cc1Cl (stereo unspecified) was read as NR1D1 modulator -1, MC4R ag barr 21*, MC4R antagonist 34*, PG9 Ab binder 1, cAMP nonselect -28 and MC4R cAMP antag 37*.
`C[C@H](O)[C@@H]1C(=O)N2CCc3c([nH]c4c(-c5ccccc5)cccc34)[C@@H]2C[C@@H]1N(C)C(=O)c1cc(Cl)cc(Cl)c1` gave NR1D1 modulator -1 and PG9 Ab binder -1.
O=C(C(=O)N1CCN(S(=O)(=O)c2ccccc2)CC1)c1cccc(C(F)(F)F)c1 was read as NR1D1 modulator -5 and PG9 Ab binder 1.
N#CC(C#N)=C1C=CC=CN1/C(=C\c1ccco1)C(=O)c1ccccc1 was read as NR1D1 modulator 8, MC4R ag barr -3, MC4R antagonist 38*, PG9 Ab binder -1, cAMP nonselect 14* and MC4R cAMP antag 26.
Screening CN(C)[C@H]1CCN(c2ccc3c(c2)OCCCN(C2CC2)S3(=O)=O)C1 returned NR1D1 modulator 1.
Screening O=C(COC(=O)c1ccccc1C(=O)c1ccc(Cl)c([N+](=O)[O-])c1)NC1CCCCCC1 returned NR1D1 modulator -3, MC4R ag barr -3, MC4R antagonist 64*, PG9 Ab binder 0, NTR1 ag 0, cAMP nonselect 12 and MC4R cAMP antag 31*.
Screening Cc1cccc(OCC(=O)Nc2ccc3c(c2)nc(CN2CCCCC2)n3C)c1 returned NR1D1 modulator -1, MC4R ag barr 1, MC4R antagonist 32*, PG9 Ab binder -2, NTR1 ag 1, cAMP nonselect -1 and MC4R cAMP antag -16.
COc1ccc(N2CCN(CCC(=O)c3ccc4ccccc4c3)CC2)cc1 was read as NR1D1 modulator 6, MC4R ag barr -1, MC4R antagonist 29*, PG9 Ab binder 1, NTR1 ag 1, cAMP nonselect 7 and MC4R cAMP antag 3.
`Cn1cc(CN2C[C@H]3CC[C@H]2C3)c(-c2ccccc2F)n1` gave NR1D1 modulator 0, MC4R ag barr 1, MC4R antagonist 29*, PG9 Ab binder -1, NTR1 ag -1, cAMP nonselect 1 and MC4R cAMP antag -1.
COC(=O)c1ccc(OCC(=O)Nc2ccccc2C(=O)NC2CC2)cc1 was read as NR1D1 modulator 1, MC4R ag barr 2, MC4R antagonist 26, PG9 Ab binder 1 and NTR1 ag 5.
For C=CCn1c(SCC(=O)OCC)nc2cc(C(=O)NCc3ccco3)ccc2c1=O the results were NR1D1 modulator 2, MC4R ag barr -1, MC4R antagonist -5, PG9 Ab binder -4 and NTR1 ag 5.
Screening COCCN=C1N[C@@H](c2cccc(C(F)(F)F)c2)C(C(=O)OC)=C(C)N1Cc1ccccc1 returned NR1D1 modulator 2, MC4R ag barr -1, MC4R antagonist -4, PG9 Ab binder 2 and NTR1 ag 18.
